Assay results: article PMC7906539 (Medicinal chemistry research : an international journal for …, 2020)
Converted amounts (≈) assume the structure as drawn. “Also recorded” adds a separate entry of the source.

Tests used:
[1] = test system: mHtt toxicity in PC12 cells; assay: Protection against mHtt toxicity in neuronal cell model for HD; format: cell-based; conditions: three different concentrations
Outline: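 Each experiment run at least three times; values reported as mean ± standard error of the mean.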

[2] = test system: calcium/CaM-dependent kinase 2γ (CaMK2γ); assay: CaM-dependent kinase assay; format: biochemical, Human; conditions: single concentration of 100 μM, in the presence of CaM
Outline: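 ADP-Glo reaction with CaMK2γ (12 ng), 25 μM ATP and Autocamtide-2 substrate, carried out with CaM present. Test compound is at a single 100 μM from DMSO; incubation 60 min at room temperature. Luminescent readout gives percent enzyme activity relative to the reaction without compound. Run three times with at least two replicates per experiment; mean ± SEM.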

[3] = target: death-associate protein kinase 1 (DAPK1) (Homo sapiens, UniProt P53355); assay: CaM-dependent kinase assay; format: biochemical; conditions: single concentration of 100 μM, in the presence of CaM
Chain of death-associate protein kinase 1 (DAPK1) (P53355 1-363): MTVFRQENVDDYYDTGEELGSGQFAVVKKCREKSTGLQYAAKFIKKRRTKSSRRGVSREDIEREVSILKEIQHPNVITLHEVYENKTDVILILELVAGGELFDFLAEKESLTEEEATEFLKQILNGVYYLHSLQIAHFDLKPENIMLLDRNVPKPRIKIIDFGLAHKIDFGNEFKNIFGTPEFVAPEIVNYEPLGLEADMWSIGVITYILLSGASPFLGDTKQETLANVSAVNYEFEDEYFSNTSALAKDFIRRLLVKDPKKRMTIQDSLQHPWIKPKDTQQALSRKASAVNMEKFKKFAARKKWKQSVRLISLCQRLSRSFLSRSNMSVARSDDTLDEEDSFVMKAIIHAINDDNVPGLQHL
Outline: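 Recombinant DAPK1 (25 ng), run with ADP-Glo at 5 μM ATP with native swine myelin basic protein as substrate, in the presence of CaM. Test compound is added at a single 100 μM (DMSO) and reacted 60 min at room temperature. Luminescence is read, and activity is expressed as percent of the no-compound reaction. Three experiments, ≥2 replicates each; mean ± SEM.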

[4] = target: His-mHtt and GST-CaM (CaM–mHtt interaction) (Homo sapiens, UniProt P0DP23+P42858); assay: CaM/mHtt AlphaScreen binding assay; conditions: read-out: AlphaScreen CaM–mHtt, IC50; triplicate
Chain of His-mHtt and GST-CaM (CaM–mHtt interaction) (P42858 whole entry, one chain of several): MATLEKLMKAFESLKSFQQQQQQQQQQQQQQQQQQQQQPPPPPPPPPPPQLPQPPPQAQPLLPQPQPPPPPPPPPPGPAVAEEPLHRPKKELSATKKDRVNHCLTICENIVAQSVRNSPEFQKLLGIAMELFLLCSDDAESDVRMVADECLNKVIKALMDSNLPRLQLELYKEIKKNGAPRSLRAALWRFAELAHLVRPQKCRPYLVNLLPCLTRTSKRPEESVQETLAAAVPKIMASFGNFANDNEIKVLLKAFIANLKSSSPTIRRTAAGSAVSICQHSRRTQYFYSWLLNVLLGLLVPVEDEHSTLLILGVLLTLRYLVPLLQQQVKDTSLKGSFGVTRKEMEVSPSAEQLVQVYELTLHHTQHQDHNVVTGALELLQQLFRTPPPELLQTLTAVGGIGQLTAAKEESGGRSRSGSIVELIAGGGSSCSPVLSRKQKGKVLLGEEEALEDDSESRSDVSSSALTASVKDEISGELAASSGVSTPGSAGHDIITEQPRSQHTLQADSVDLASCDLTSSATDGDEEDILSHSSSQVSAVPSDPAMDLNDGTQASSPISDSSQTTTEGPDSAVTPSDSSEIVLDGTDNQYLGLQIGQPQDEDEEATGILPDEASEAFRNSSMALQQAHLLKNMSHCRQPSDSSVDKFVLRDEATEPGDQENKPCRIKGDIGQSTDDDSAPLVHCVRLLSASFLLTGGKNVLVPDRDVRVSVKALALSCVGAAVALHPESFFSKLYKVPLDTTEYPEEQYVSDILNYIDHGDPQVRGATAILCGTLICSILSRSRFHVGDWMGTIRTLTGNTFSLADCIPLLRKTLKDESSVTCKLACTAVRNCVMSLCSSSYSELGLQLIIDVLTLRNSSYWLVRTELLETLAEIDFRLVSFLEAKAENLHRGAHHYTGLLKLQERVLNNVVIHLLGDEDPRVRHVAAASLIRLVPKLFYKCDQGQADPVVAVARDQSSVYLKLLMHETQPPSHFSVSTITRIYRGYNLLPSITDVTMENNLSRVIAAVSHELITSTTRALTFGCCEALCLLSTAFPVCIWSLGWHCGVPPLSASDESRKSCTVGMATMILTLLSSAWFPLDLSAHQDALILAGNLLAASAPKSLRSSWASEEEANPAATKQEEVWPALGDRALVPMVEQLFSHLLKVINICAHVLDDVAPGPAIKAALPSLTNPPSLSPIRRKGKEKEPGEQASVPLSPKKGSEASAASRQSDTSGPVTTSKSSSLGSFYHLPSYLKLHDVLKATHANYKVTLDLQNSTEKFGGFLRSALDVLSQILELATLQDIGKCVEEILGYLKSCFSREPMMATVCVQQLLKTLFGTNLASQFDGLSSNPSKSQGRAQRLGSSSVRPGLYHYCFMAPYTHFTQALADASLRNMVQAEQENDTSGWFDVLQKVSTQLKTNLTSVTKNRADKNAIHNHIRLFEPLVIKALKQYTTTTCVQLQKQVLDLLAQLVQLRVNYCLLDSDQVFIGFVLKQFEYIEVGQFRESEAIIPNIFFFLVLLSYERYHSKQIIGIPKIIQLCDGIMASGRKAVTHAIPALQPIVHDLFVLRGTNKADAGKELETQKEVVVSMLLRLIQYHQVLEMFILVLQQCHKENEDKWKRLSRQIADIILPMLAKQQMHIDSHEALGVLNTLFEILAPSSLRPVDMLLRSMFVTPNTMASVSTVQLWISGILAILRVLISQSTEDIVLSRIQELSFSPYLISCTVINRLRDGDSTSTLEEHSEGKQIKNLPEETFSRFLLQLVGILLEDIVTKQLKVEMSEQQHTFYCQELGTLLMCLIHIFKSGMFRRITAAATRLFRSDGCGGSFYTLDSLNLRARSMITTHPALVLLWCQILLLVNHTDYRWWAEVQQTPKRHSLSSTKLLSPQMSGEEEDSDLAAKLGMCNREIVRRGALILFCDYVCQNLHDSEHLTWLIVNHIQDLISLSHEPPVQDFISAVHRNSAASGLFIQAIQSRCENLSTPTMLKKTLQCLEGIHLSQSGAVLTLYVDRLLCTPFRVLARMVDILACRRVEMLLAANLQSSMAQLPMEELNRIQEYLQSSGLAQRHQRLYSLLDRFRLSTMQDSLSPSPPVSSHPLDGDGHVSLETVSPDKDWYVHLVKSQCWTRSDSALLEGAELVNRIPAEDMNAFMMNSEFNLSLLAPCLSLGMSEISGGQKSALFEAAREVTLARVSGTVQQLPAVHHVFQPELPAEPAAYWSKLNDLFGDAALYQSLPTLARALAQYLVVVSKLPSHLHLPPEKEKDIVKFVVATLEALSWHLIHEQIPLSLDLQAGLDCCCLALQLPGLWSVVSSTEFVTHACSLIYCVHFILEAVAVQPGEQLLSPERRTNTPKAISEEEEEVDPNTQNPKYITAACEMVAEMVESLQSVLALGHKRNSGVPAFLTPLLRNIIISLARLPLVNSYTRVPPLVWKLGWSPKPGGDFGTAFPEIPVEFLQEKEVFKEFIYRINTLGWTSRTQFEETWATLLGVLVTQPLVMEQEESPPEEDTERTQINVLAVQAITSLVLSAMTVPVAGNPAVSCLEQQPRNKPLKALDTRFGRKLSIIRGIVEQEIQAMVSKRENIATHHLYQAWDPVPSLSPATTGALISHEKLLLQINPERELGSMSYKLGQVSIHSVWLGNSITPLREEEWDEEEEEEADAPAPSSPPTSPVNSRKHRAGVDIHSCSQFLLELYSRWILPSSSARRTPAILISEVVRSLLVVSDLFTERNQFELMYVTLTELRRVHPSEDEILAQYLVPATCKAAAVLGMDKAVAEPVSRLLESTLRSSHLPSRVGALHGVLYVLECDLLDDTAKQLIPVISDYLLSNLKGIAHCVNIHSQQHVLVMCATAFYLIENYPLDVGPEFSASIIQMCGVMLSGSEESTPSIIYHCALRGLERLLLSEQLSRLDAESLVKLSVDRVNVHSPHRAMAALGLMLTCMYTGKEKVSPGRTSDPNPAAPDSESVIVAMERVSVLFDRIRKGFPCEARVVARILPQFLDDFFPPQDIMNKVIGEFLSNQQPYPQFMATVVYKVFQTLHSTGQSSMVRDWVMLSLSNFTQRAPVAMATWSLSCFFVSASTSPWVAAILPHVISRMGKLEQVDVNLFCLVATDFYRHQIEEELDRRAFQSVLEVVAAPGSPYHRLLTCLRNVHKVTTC
Outline: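 His-mHtt (10 nM) preincubated 30 min with test compound, then GST-CaM (10 nM) added for 60 min at room temperature. Ni-chelate acceptor (10 μg/mL) and glutathione donor beads (15 μg/mL) are added for 2 h, then Alpha counts are read. Final 300–0.002 μM, triplicate; % inhibition normalized to DMSO controls.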

[5] = test system: SH-SY5Y cells; assay: Cytotoxicity assay; format: cell-based; conditions: SH-SY5Y cells, 24 h incubation, CellTiter-Glo
Outline: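 SH-SY5Y cells seeded at 6000/well in 1:1 EMEM/F12 with 10% FBS. Exposure 24 h at 37 °C, then CellTiter-Glo luminescence read. Percent cytotoxicity normalized to DMSO controls.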

[6] = PAMPA permeability; format: in vitro ADME
[7] = Kinetic solubility; format: physicochemical

| SMILES | Protection against mHtt toxicity (in words) [1] | Inhibition of CaMK2γ enzyme activity (in words) [2] | Inhibition of DAPK1 enzyme activity (in words) [3] | IC50 [4] [nM] | Cytotoxicity (SH-SY5Y cells, 24 h) [5] [µM] | permeability (PAMPA assay) [6] [×10⁻⁶ cm/s] | kinetic solubility [7] [µM] |
| --- | --- | --- | --- | --- | --- | --- | --- |
| C=C1CCN([C@@H](CC(C)C)C(=O)NCc2ccc(Cl)c(C(F)(F)F)c2)S(=O)(=O)c2ccccc21 [Compound 9d, (S)-N-(4-Chloro-3-(trifluoromethyl)benzyl)-4-methyl-2-(5-methylene-1,1-dioxido-4,5-dihydrobenzo[f][1,2]thiazepin-2 (3H)-yl)pentanamide] | barely measurable activity; also recorded: do not show protection; also recorded: no significant rescue of the toxicity | did not significantly inhibit | did not significantly inhibit | 1380 | >300 |  |  |
| C=C1CCN([C@@H](CC(C)C)C(=O)NCCc2ccc(Cl)c(Cl)c2)S(=O)(=O)c2ccccc21 [Compound 9h, (S)-N-(3,4-Dichlorophenethyl)-4-methyl-2-(5-methylene-1,1-dioxido-4,5-dihydrobenzo[f][1,2]thiazepin-2(3H)-yl) pentanamide] | barely measurable activity; also recorded: do not show protection; also recorded: did not show any significant effect | statistically significant impact; also recorded: statistically significant effect on inhibition | but not DAPK1 activity | 550 | >300 | 0.76 | 0.6 (≈ 0.297 µg/mL) |
